Compound activity deposited in PubChem BioAssay by several laboratories.
TAAR1 antagonist = antagonists of human TAAR1; Q96RJ0; CHO RD-HGA16 TAAR1, Fluo-8 calcium fluorescence, antagonist; inhibition, % at 3 µM; 360,000 tested, 1.5% active;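 active means inhibition above a per-plate cutoff, the mean inhibition of test compounds on that plate plus 3 SD, cut at about 49% in these data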;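 further: 0% = DMSO plus EC80 beta-PEA response and 100% = DMSO alone without agonist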
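System: CHO RD-HGA16 cells bearing hTAAR1. Reagent: EC80 β-phenethylamine stimulus. Schedule: seeding 17-24 h prior, 75-min 37 °C, 30-min RT dye loading. Signal: Fluo-8 intracellular calcium dye fluorescence, real-time kinetic reads. Read-out: % inhibition from peak post-agonist over basal fluorescence ratio. Benchmarks: vehicle wells and EC80 agonist wells. Replicates: n of 1.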
CRFBP-R2 block = CRF-BP/CRF-R2 complex antagonism; HEK293 CRF-R2/CRF-BP, CRF-induced calcium fluorescence; inhibition, % at 11.8 µM; 350,000 tested, 0.59% active;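 active means inhibition of the ligand-induced calcium signal above about 50% at the single tested concentration, limit read from the data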
TMEM16A inh = inhibitors of mouse TMEM16A calcium-activated chloride channel; Q8BHY3; HEK293 TMEM16A/YFP iodide influx fluorescence, ionomycin; normalized B-score (activity score, 25-100; higher = stronger inhibition) at 10 µM; 310,000 tested, 1.2% active; AID 588511;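 active means ratio plate-corrected score three or more library SD toward inhibition, starting fluorescence score within five deviations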;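 further: score derived from kinetic fluorescence span divided by baseline fluorescence per well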
Target sequence (Q8BHY3 whole entry, looked up): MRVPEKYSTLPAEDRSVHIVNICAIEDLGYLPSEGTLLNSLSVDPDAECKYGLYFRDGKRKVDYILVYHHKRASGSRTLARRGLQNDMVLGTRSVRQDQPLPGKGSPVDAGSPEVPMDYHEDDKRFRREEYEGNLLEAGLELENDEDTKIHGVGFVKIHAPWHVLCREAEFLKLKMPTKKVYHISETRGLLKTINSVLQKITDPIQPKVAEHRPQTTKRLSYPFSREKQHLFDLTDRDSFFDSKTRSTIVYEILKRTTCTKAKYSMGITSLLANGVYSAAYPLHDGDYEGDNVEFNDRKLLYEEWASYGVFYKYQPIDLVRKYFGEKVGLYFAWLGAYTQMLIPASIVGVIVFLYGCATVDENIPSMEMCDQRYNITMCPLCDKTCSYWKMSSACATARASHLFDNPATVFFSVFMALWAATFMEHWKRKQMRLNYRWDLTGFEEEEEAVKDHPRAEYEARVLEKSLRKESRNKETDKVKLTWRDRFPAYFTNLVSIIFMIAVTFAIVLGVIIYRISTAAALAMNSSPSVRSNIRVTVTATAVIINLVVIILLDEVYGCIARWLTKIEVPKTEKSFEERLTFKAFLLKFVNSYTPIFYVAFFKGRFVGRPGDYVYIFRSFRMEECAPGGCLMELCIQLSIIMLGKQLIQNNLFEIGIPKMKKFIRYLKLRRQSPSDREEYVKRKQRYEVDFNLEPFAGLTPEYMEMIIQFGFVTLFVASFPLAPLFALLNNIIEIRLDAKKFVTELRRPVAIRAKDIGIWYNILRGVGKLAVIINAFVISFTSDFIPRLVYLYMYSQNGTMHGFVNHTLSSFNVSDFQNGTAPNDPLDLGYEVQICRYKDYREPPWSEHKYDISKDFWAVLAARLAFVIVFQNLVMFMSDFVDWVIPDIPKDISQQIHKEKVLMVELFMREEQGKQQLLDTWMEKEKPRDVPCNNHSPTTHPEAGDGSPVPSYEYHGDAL
CRFR2-BP ag = CRF-BP/CRF-R2 complex agonism. activation, % at 13.2 µM. AID 588473. 350,000 tested, 0.46% active. HEK293 CRF-R2/CRF-BP, calcium dye fluorescence (FLIPR); percent of saturating CRF peptide response;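 active means activation of at least 50%, plus an integration ratio under a set limit after plate pattern correction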;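 further: plate controls were neutral control wells without compound for no effect and CRF at EC100 for full effect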
TMEM16A act = activators or potentiators of mouse TMEM16A chloride channel. HEK293 TMEM16A/YFP-H148Q/I152L, iodide quench fluorescence; hits give low values. B-score at 10 µM. 340,000 tested, 0.3% active;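 active means fluorescence-ratio B-score plate-corrected deviation score at least 3 library SD below zero, with starting fluorescence score within 5 deviations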;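 further: channel opened by trigger with iodide after compound preincubation; score built on the fluorescence ratio of max minus min over baseline; more negative score means more quench and so TMEM16A activation or potentiation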
TAAR1 ag = agonists of human TAAR1; Q96RJ0; CHO RD-HGA16 TAAR1, Fluo-8 calcium fluorescence; vehicle wells 0%, saturating PEA agonist 100%; activation, % at 3 µM; 360,000 tested, 0.99% active;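 active means activation above the mean activation of all test compounds in the run plus 3 SD, cut at about 38% in these data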
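Repeats: no replicates (n 1) | Material: CHO-derived RD-HGA16 cells with stable Gα16 and human TAAR1 | Technique: Kinetic Fluo-8 calcium fluorescence | Schedule: 17-24 h seeding, 75 min 37 °C dye, 30 min RT | Evaluation: % activation from peak over basal fluorescence ratio, DMSO-to-PEA scaled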
nonsel antag count = nonselective antagonist in TAAR1 antagonist counter-screen; shares compounds with TAAR1 antagonist; inhibition, % at 3 µM; counterscreen cell line, calcium fluorescence, antagonist mode; 2,400 tested, 77% active; in the data active means inhibition above about 22%;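 further: CHO-Ga16 host cells stimulated with ATP at an EC80 level; 0% = agonist EC80 plus vehicle and 100% = vehicle without agonist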
TAAR1 ant conf = human TAAR1 antagonism, confirmed. TAAR1-expressing cells, fluorescence antagonist read-out. AID 651785. 2,400 tested, 40% active. shares compounds with TAAR1 antagonist. inhibition, % at 3 µM; in the data active means inhibition above about 49%;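 further: CHO-Ga16 host cells challenged with agonist PEA near its EC80; 0% = agonist at EC80 plus vehicle and 100% = vehicle with no agonist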
Ga16 nonsel ag = nonselective Ga16 agonist in TAAR1 antagonist counter-screen; shares compounds with TAAR1 antagonist; Ga16-expressing cells, calcium fluorescence, agonist counterscreen; activation, % at 3 µM; 2,400 tested, 18% active; in the data active means activation above about 12%;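 further: 0% = vehicle wells and 100% = saturating stimulus response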
TAAR1 ag count = TAAR1 agonism, antagonist counter-screen | 2,400 tested, 2% active | activation, % at 3 µM | hTAAR1 cell line, fluorescence activation, agonist mode | shares compounds with TAAR1 antagonist; in the data active means activation above about 37%;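 further: CHO cells stably expressing TAAR1 with calcium dye readout; 0% = DMSO vehicle and 100% = full agonist response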
An asterisk follows results filed as active; i = inactive; / = no result shown. Rows were chosen to be rich in hits. Some 3.9% of all compounds tested hit in one or more screens of this group.

SMILES	TAAR1 antagonist	CRFBP-R2 block	TMEM16A inh	CRFR2-BP ag	TMEM16A act	TAAR1 ag	nonsel antag count	TAAR1 ant conf	Ga16 nonsel ag	TAAR1 ag count
O=C(O)c1cn(-c2ccc(F)cc2)c2cc(N3CCNCC3)c(F)cc2c1=O	-11	-8	/	0	i	3	/	/	/	/
COc1cccc(-c2noc(CCC(=O)N3CCN(c4cc(C)ccc4C)CC3)n2)c1	36	8	/	1	/	3	/	/	/	/
CC(=O)n1cc([C@H]2C=C(C(=O)N3CCN(Cc4ccccc4)CC3)O[C@@H](OCc3ccc(CO)cc3)C2)c2ccccc21	69*	-6	i	3	i	27	35*	46	9	9
Cc1ccccc1NC(=O)CCN1C(=O)CSC1=O	106*	1	i	-2	i	-2	-6	-6	3	5
COc1cccc2c1Oc1ncccc1N(C(=O)CCC(=O)NCc1cccc(C)c1)C2	-16	-4	i	-1	i	2	/	/	/	/
C[C@@H](NC(=O)c1nc[nH]c1C(=O)N[C@@H](CCCCNC(=O)OC(C)(C)C)C(=O)OC(C)(C)C)c1ccccc1	50*	6	i	0	i	15	20	37	4	15
CN(c1ccc(NC(=O)Cc2c[nH]c3ccccc23)cc1)c1ccccn1	26	/	/	/	/	3	/	/	/	/
Cc1cccc(NC(=O)C2CCN(S(=O)(=O)c3c(C)c(C)cc(C)c3C)CC2)n1	78*	-7	100*	6	i	0	24*	50*	5	7
COc1ccc(CCNC(=O)c2ccc(Cl)c(S(=O)(=O)N(C)c3ccccc3)c2)cc1	57*	-7	i	-1	i	12	33*	44	9	3
c1ccc(-c2cn(-c3ccccc3)c3ncnc(N4CCCCC4)c23)cc1	13	-16	i	2	i	1	/	/	/	/
CCOC(=O)C1(CCCc2ccccc2)CCN(C(=O)CN2C(=O)CSC2=O)CC1	14	9	i	0	i	6	/	/	/	/
c1coc(-c2nc3nc4ccccc4nc3n2CC2CCCO2)c1 (stereo unspecified)	29	-15	i	16	i	13	/	/	/	/
O=C(CNC(=O)c1nc[nH]c1C(=O)NCc1ccccc1)OCc1ccccc1	67*	10	i	0	i	16	37*	57*	5	7
CC(C)N1CCc2c(sc(NC(=O)c3nc4ccccc4s3)c2C(N)=O)C1	22	-11	i	-1	i	0	/	/	/	/
C=CCn1c(=S)[nH]c2cc(C(=O)Nc3ccc(F)cc3)ccc2c1=O	62*	9	i	1	i	18	35*	38	15*	18
COc1ccccc1NC(=O)Nc1nc(CC(=O)N2CCN(c3ccc(F)cc3)CC2)cs1	72*	-1	i	-1	i	17	46*	57*	13*	12
COc1cc(/C=N/NC(=O)c2cc(-c3ccccc3)sc2N)cc(OC)c1OC	73*	24	i	0	/	16	32*	50*	13*	15
CSCC[C@H](NC(=O)C1CCN(S(=O)(=O)c2ccc(C)cc2C)CC1)c1nc2ccccc2[nH]1	32	28	/	-3	i	17	/	/	/	/
COc1cccc(OC)c1C(=O)Oc1ccc2c(c1)O/C(=C\c1ccncc1)C2=O	53*	39	i	3	i	8	41*	56*	6	2
COc1cc2[nH]c(=O)n(CCCCCC(=O)N3CC=C(c4ccccc4)CC3)c(=O)c2cc1OC	63*	-6	i	1	i	14	29*	49*	9	11
CC(=O)NNC(=S)NC(=O)c1cccc([N+](=O)[O-])c1	-27	7	i	0	i	2	/	/	/	/
COc1cccc(C2=Nn3c(nnc3-c3ccccc3O)SC2)c1	5	5	i	-1	i	0	/	/	/	/
CCOc1ccc(/C=C2\SC(=S)N(NS(=O)(=O)c3ccc(C)cc3)C2=O)cc1OC	75*	51*	i	1	i	12	29*	51*	7	4
Cc1n[nH]c(=O)nc1NCc1ccccc1	8	-7	i	0	i	5	/	/	/	/
CCN(Cc1ccc(N(C)C)cc1)C(C)C(=O)Nc1ccc(S(=O)(=O)N2CCCC2)cc1 (stereo unspecified)	-27	3	/	-1	i	4	/	/	/	/
SMILES	TAAR1 antagonist	CRFBP-R2 block	TMEM16A inh	CRFR2-BP ag	TMEM16A act	TAAR1 ag	nonsel antag count	TAAR1 ant conf	Ga16 nonsel ag	TAAR1 ag count
C=C(C)COc1ccc(-c2n[nH]c(C)c2-c2ccc(OC)cc2)c(O)c1	62*	11	i	-1	i	7	6	9	7	11
COc1ccc(CNC(=O)CCCC(=O)Nc2cccc(Br)c2)cc1	-18	3	i	0	i	1	/	/	/	/
CC(C)NC(=S)NC(=O)c1ccc(Cl)cc1Cl	-30	-3	i	-1	i	6	/	/	/	/
COc1ccccc1-c1cc(C(=O)N2CCN(S(=O)(=O)c3ccc(C)cc3)CC2)[nH]n1	74*	3	i	-4	i	11	31*	44	9	7
O=C(NCc1ccccc1)c1nccnc1CO	-12	10	i	-2	i	1	/	/	/	/
CC(NC(=O)c1ccc(CS(=O)(=O)c2ccc(Cl)cc2)o1)c1ccc2c(c1)OCCO2 (stereo unspecified)	59*	-3	i	-1	i	19	32*	53*	11	9
COc1cc(/C=C2\SC(=S)N(CCCCC(=O)O)C2=O)ccc1OS(=O)(=O)c1ccc(C)cc1	65*	6	i	1	i	12	50*	50*	12*	7
Nc1cc(N)nc(SCC(=O)Nc2cc(S(=O)(=O)N3CCOCC3)ccc2Cl)n1	-22	-5	i	-2	i	6	/	/	/	/
COC(=O)c1ccccc1NC(=O)c1cccnc1	-29	7	i	-4	i	2	/	/	/	/
